Measured values of several laboratories.
Protocols differ between the studies behind these lines.
CASP8: Caspase-8 (CASP8, Homo sapiens, UniProt Q14790)
ABHD6: Monoacylglycerol lipase ABHD6 (ABHD6, Homo sapiens, UniProt Q9BV23)

`C[C@H](C(=O)N[C@H]1COc2ccccc2[C@@H]1S(C)(=O)=O)c1ccc(F)cc1` has an inhibition of 10% (D(4) dopamine receptor (DRD4, Homo sapiens, UniProt P21917, del265-296); cell-free assay; 10 µM).
With `COc1ccc(S(=O)(=O)N2CCCCC2)cc1C` the inhibition was less than 30% (D(4) dopamine receptor (DRD4, Homo sapiens, UniProt P21917); ligand displacement, radioligand; 10 µM).
For `CN(CCN1CCC(OC(=O)Nc2ccccc2-c2ccccc2)CC1)C(=O)c1ccc(CN2CCC(C(N)=O)CC2)cc1`, the inhibition was 22% (Histamine H2 receptor (Cavia porcellus, UniProt P47747); ligand displacement, radioligand; 1 µM).
`CCN(CC)CCCC[C@H](NC(=O)[C@H](CC(C)C)NC(=O)[C@H](C)NC(=O)[C@H](Cc1ccccc1)NC(=O)c1ccc(C(C)(C)C)cc1)C(=O)N[C@@H](CO)C(=O)OC` has an inhibition of -10% (Neurotensin receptor type 1 (NTSR1, Homo sapiens, UniProt P30989); ligand displacement, radioligand; 10 µM).
`CN(C)C(=O)COC(=O)Cc1ccc(OC(=O)c2ccc(NC(=N)N)cc2)cc1` has an inhibition of 0% (CASP8; enzyme activity, inhibitor; 10 µM).
The inhibition of `CN(C)C(=O)Oc1nsnc1N1CCCCC1` is reported as 10% (ABHD6; enzyme activity, inhibitor, fluorescence; 1 µM, lysate).
The inhibition of `C#Cc1n[nH]c2c(-c3cn([C@@H](C)c4ccccn4)c(=O)[nH]c3=O)cc(F)cc12` is reported as 5.7% (Calcium/calmodulin-dependent protein kinase type 1 (CAMK1, Homo sapiens, UniProt Q14012); enzyme activity, inhibitor; 0.1 µM).
For `CCOC(=O)c1ccc(OC(=O)CCCCCNC(=N)N)cc1`, the inhibition was 1% (CASP8; enzyme activity, inhibitor; 10 µM).
`COc1ccccc1N(C)C(=O)Oc1nsnc1N1CCCCC1` has an inhibition of 11% (ABHD6; enzyme activity, inhibitor, fluorescence; 1 µM, lysate).
The inhibition of `Cn1cc(-c2cc(F)cc(N3CCn4c(cc5c4CCCC5)C3=O)c2CO)cc(Nc2ccc(N3CCN(C4COC4)CC3)cn2)c1=O` is reported as 18% (Casein kinase II subunit alpha (CSNK2A1, Homo sapiens, UniProt P68400); enzyme activity, inhibitor; 0.1 µM).
`C#Cc1n[nH]c2c(-c3cn([C@@H](C)c4ccccc4)c(=O)[nH]c3=O)cc(F)cc12` gave an inhibition of 4% (RAC-beta serine/threonine-protein kinase (AKT2, Homo sapiens, UniProt P31751); enzyme activity, inhibitor; 0.1 µM).
The inhibition of `N=C(N)c1ccc2cc(OC(=O)c3ccc(N=C(N)N)cc3)ccc2c1` is reported as 0% (CASP8; enzyme activity, inhibitor; 10 µM).
`Cn1cc(-c2cccc(N3CCc4c(sc5c4CC(C)(C)C5)C3=O)c2CO)cc(Nc2ccncn2)c1=O` has an inhibition of -7% (Mast/stem cell growth factor receptor Kit (KIT, Homo sapiens, UniProt P10721, V654A); enzyme activity, inhibitor; 1 µM).
